Blank lines part the entries; values can stand above or below the compound they belong to.
What was measured:
[1] = system: 786‐O and ACHN cells; assay: Wound healing and transwell migration assay; assay type: cell-based, human
Summary of the method: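 Transwell, 8-μm pores: 1 × 10⁴ cells (migration) or 2 × 10⁴ on Matrigel (invasion) in serum-free medium with treatment above complete medium at matching concentration, 24 h. Cells fixed 4% paraformaldehyde, stained .1% crystal violet, counted in 4 random fields. Mean ± SD, 3 experiments.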

[2] = system: E‐cadherin, N‐cadherin, vimentin in 786‐O and ACHN cells; assay: Western blot of EMT‐related proteins; assay type: cell-based, human
[3] = system: HK‐2 normal renal tubular epithelial cells; assay: Cell viability assay; assay type: cell-based, human; details: HK‐2, low doses of TQ (less than 60 μmol/L)
[4] = system: 786‐O and ACHN cells; assay: Transwell invasion assay; assay type: cell-based, human; details: 0, 20, 40, 60 μmol/L TQ
[5] = system: 786‐O xenograft tumors; assay: Subcutaneous 786‐O xenograft tumor model; assay type: in vivo, nude mice
Summary of the method: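 Male nude mice, 5 weeks old, 19-22 g, given 1 × 10⁶ 786-O cells s.c. with Matrigel in the right flank. At 100-150 mm³, randomised 5 per group: intraperitoneal DMSO or test compound 20 mg/kg every 3 days. Volume ((length × width²) × .5) and body weight recorded every 3 days. Tumours excised and weighed after 30 days. Mean ± SD.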

[6] = system: ACHN cells; assay: Cell viability assay; assay type: cell-based; details: Homo sapiens
Summary of the method: (§1)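 Cells in RPMI-1640 with 10% FBS, seeded 5 × 10³/well, left overnight. Medium then replaced with test compound at 0, 10, 20, 40, 60, 80 and 100 μmol/L for 24 or 48 h. CCK8 added for 4 h at 37°C; OD read at 490 nm. Mean ± SD of 3 independent experiments.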

[7] = system: 786‐O cells; assay: Cell viability assay; assay type: cell-based; details: Homo sapiens
Summary of the method: as §1

[8] = system: LC3 in 786‐O and ACHN cells; assay: Autophagy detection; assay type: cell-based, human
Summary of the method: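 786-O and ACHN cells pretreated 4 h with AMPK inhibitor (50 μmol/L), then 40 μmol/L test compound 24 h. RIPA lysis with protease/phosphatase inhibitors and PMSF on ice; BCA-normalised; 10%-15% SDS-PAGE, PVDF, 10% milk block 2 h RT; anti-LC3-I/II overnight 4°C, secondary 1 h; ECL detection. Mean ± SD of 3 independent experiments.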

[9] = system: lung metastasis of 786‐O cells; assay: Metastatic tumor model, luciferase‐tagged 786‐O cells via tail veins; assay type: in vivo, nude mice; details: vs control
Summary of the method: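 Male nude mice, 5 weeks old, 19-22 g, received luciferase-tagged 786-O cells by tail vein, then two groups. Dosing was intraperitoneal DMSO (control) or test compound 20 mg/kg every 3 days. At day 30: D-luciferin 150 mg/kg i.p., 10 min wait, chloral hydrate anaesthesia, then bioluminescence imaging. Lung tumours harvested and H&E-stained.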

[10] = system: AMPK/mTOR signaling pathway in 786‐O and ACHN cells; assay: Western blot of AMPK/mTOR signaling pathway; assay type: cell-based, human; details: 0, 20, 40, 60 μmol/L TQ, 24 hours
Summary of the method: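 786-O and ACHN cells exposed 24 h to test compound at 0, 20, 40, 60 μmol/L. RIPA lysis with protease/phosphatase inhibitors and PMSF; BCA-normalised; 10%-15% SDS-PAGE, PVDF, 10% milk block. Probed overnight at 4°C for AMPK, p-AMPK (Thr172), mTOR, p-mTOR (Ser2448), p-S6K (Thr389), LC3; secondary 1 h; ECL. Mean ± SD, 3 independent experiments.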

[11] = system: RCC cells; assay: Comparison of TQ with everolimus; assay type: cell-based, human; details: Figure S3
[12] = 3‐MA 5 mmol/L with TQ 40 μmol/L
[13] = TQ 20 mg/kg intraperitoneal every 3 days, 30 days
[14] = compound C 50 μmol/L pretreatment 4 hours, then TQ 40 μmol/L 24 hours

Structure (SMILES): Cn1cnc(N)c2ncnc1-2 [3‐MA, 3‐methyladenine]
effect on anti‐migratory ability of TQ [1, 12]: remarkably attenuated
effect on TQ‐induced MET [2, 12]: abate TQ‐induced MET

IC50 ([6]; 24 h, read-out: IC50 value, inhibition on cell growth): 72 µM
Structure (SMILES): CC1=CC(=O)C(C(C)C)=CC1=O [TQ, 2‐methyl‐5‐isopropyl‐1,4‐benzoquinone]
effect on cell growth of normal cells [3]: no significant decrease in cell growth
number of invaded cells [4]: number of invaded cells decreased with the increase of TQ concentration
tumor growth / tumor weight vs control [5, 13]: TQ inhibited RCC cell growth in vivo
expression of E‐cadherin and N‐cadherin in xenograft tumors ([5]; immunohistochemistry and western blot, TQ 20 mg/kg): increased expression of E‐cadherin and decreased expression of N‐cadherin
inhibition at 40 µM ([6]; read-out: inhibitory rate of cell proliferation): < 20%
IC50 ([7]; 786-0, 24 h, read-out: IC50 value, inhibition on cell growth): 55 µM
inhibition at 40 µM ([7]; 786-0, read-out: inhibitory rate of cell proliferation): < 20%
LC3 puncta (autophagosomes and autolysosomes) ([8]; 40 μmol/L TQ, 24 hours, vs control group): number of both yellow and red puncta increased dramatically
LC3‐II expression ([8]; western blot, different concentrations of TQ): upregulate LC3‐II in a concentration‐dependent manner
lung metastasis (bioluminescence) [9, 13]: significantly inhibited lung metastasis
number of metastatic nodules in the lungs (H&E) ([9]; TQ 20 mg/kg): significant decrease in the number of metastatic nodules
expression of p‐AMPK [10]: elevated
expressions of p‐mTOR and p‐S6K [10]: reduced
cancer cell migration ([1]; wound healing 40 μmol/L, transwell 0, 20, 40, 60 μmol/L, 24 hours): attenuated cancer cell migration in a time‐dependent and concentration‐dependent manner
expression of EMT markers ([2]; different concentrations for 24 hours or 40 μmol/L for different times): upregulated epithelial markers (E‐cadherin), while downregulating mesenchymal markers (N‐cadherin, vimentin)

Structure (SMILES): c1cc(-c2cnn3cc(-c4ccc(OCCN5CCCCC5)cc4)cnc23)ccn1 [compound C]
effect on TQ‐induced LC3 [8, 14]: effects of TQ on LC3 could be receded
effect on TQ anti‐migratory and anti‐invasive effects (transwell) [1, 14]: attenuated the migratory and invasive capacities of autophagy induced by TQ
effect on TQ‐induced MET [2, 14]: weakened TQ‐induced MET

Structure (SMILES): CO[C@H]1C[C@@H]2CC[C@@H](C)[C@@](O)(O2)C(=O)C(=O)N2CCCC[C@H]2C(=O)O[C@H]([C@H](C)C[C@@H]2CC[C@@H](OCCO)[C@H](OC)C2)CC(=O)[C@H](C)/C=C(\C)[C@@H](O)[C@@H](OC)C(=O)[C@H](C)C[C@H](C)/C=C/C=C/C=C/1C [everolimus]
inhibiting migration and invasion, inducing autophagy and MET, compared with TQ [11]: significantly more potent than TQ

Source: article PMC6272120 (Cancer Science, 2018)
